For test [1], the system named is Saccharomyces cerevisiae. Briefly: Activity of Rce1p in yeast membrane assessed as release of -K(Dnp)IM tripeptide measured per mg protein by fluorescence-based proteolytic assay. In kind it is cell membranes. In outline: (§1)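 Enzyme was carbonate-washed membranes from S. cerevisiae overexpressing HA-tagged yeast Rce1p as the sole CAAX protease. Membranes were preincubated 10 min at 30 °C, then added to the Abz/Dnp fluorogenic farnesyl peptide: 10 concentrations, 0–45 or 0–50 μM final, 0.25 mg/mL membrane protein, Hepes/MgCl2 pH 7.5. Fluorescence (340/420 nm) was read every 30–60 s for 1 h at 30 °C. RFU were converted to product using a trypsin standard curve to give KM and Vmax. Runs were done in two or five replicates.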

For test [2], the system named is Saccharomyces cerevisiae. In words: Ratio of Vmax to Km for Rce1p in yeast membrane assessed as release of -K(Dnp)IM tripeptide measured per mg protein by fluorescence-based proteolytic assay. The class given is cell membranes. In outline:
as §1

Test [3] concerns Saccharomyces cerevisiae. In words: Binding affinity to Rce1p in yeast membrane at 15 uM measured 30 mins post irradiation by time-course experiment. The class given is cell membranes. An outline of the steps: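 Time course: RCE1-HA membranes (0.25 μg/μL) were irradiated at 2537 Å and 4 °C with 15 μM probe for 10–60 min, in 100 mM Hepes, 5 mM MgCl2, pH 7.5. Labelled protein was taken through streptavidin pull-down, SDS-PAGE and anti-HA Western blotting.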

Test [4] concerns Saccharomyces cerevisiae. Briefly: Binding affinity to rce1/ste24-deficient yeast cell membrane at 15 uM after 30 mins by Western blot analysis. An outline of the steps: (§2)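 Probe at 15 μM was irradiated at 2537 Å for 30 min at 4 °C in Hepes/MgCl2 pH 7.5, or left unirradiated. Membranes (0.25 μg/μL) came from RCE1-HA or Rce1p-lacking (rce1Δ ste24Δ) yeast strains. This was followed by streptavidin pull-down, SDS-PAGE and anti-HA Western blot with ECL detection.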

In test [5] the test system is Saccharomyces cerevisiae. Briefly: Binding affinity to Rce1p in yeast membrane at 15 uM measured 20 mins post irradiation by pull-down-Western blot analysis. The class given is cell membranes. In outline: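 Biotinylated probes at 15 μM were mixed with membranes (0.25 μg/μL) from the RCE1-HA rce1Δ ste24Δ yeast strain in 100 mM Hepes, 5 mM MgCl2, pH 7.5. Samples were irradiated at 2537 Å for 20 min at 4 °C. Protein was precipitated and pulled down on streptavidin for 4 h at 4 °C, then separated by 12% SDS-PAGE. Detection was by anti-HA Western blot with ECL, followed by densitometry.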

Test [6] deals with Saccharomyces cerevisiae. In words: Binding affinity to Rce1p in yeast membrane at 15 uM measured 30 mins post irradiation by Western blot analysis. In kind it is cell membranes. An outline of the steps:
as §2

For test [7], the system named is Saccharomyces cerevisiae. Briefly: Activity of Rce1p in yeast membrane assessed as formation of Biotin-PEG3-KSK-Bpa-KC(Fr) at 20 uM after 4 hrs by RP-HPLC analysis. In kind it is cell membranes. An outline of the steps: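 Probe diluted to 20 or 40 μM in 100 mM Hepes, 5 mM MgCl2, pH 7.5. Carbonate-washed yeast membranes containing Rce1p were added to 0.25 mg/mL total protein and incubated at 35 °C for about 4 h. Material was cleaned up on C18 reversed-phase cartridges and analysed by C18 RP-HPLC with diode-array detection at 220 and 349 nm. Product identity was checked by ESI-MS/MS.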

The test system of test [8] is Saccharomyces cerevisiae. Briefly: Binding affinity to rce1/ste24-deficient yeast cell membrane at 15 uM measured 30 mins post irradiation by Western blot analysis. In outline:
as §2

The subject of test [9] is Saccharomyces cerevisiae. Briefly: Binding affinity to Rce1p in yeast membrane at 15 uM after 30 mins by Western blot analysis. In kind it is cell membranes. In outline:
as §2

Test [10] concerns Saccharomyces cerevisiae. In words: Competitive binding affinity to Rce1p active site in yeast membrane at 15 uM measured 30 mins post irradiation by Western blot analysis in presence of 100 uM Abz-KSKTKC(Fr)K(Dnp)IM. The class given is cell membranes. An outline of the steps: (§3)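 RCE1-HA membranes (0.25 μg/μL) were irradiated at 2537 Å with 15 μM probe for 30 min at 4 °C. The non-photoreactive farnesylated substrate was present at 50 or 100 μM, in Hepes/MgCl2 pH 7.5. Samples were taken through streptavidin pull-down, SDS-PAGE, anti-HA Western blot with ECL, and densitometry across four replicate experiments.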

Test [11] deals with Saccharomyces cerevisiae. In words: Competitive binding affinity to Rce1p active site in yeast membrane at 15 uM measured 30 mins post irradiation by Western blot analysis in presence of 50 uM Abz-KSKTKC(Fr)K(Dnp)IM. In kind it is cell membranes. In outline: as §3

Calls of active or inactive are those of the source. The rule behind the calls is not given here. Starred links: 1 amine or outer side, 2 acyl side, 3 side chain; linkers in the order of their positions; H or OH if unused. Non-standard residues stand in square brackets, D forms with d. Residues, ends and D or L forms follow the SMILES beside them. *: point of attachment. X5 = O=C1N[C@H]2[C@H](CS[C@H]2CCCCC(=O)OCCOCCOCCN([C@@H](Cc2ccc(C(=O)c3ccccc3)cc2)C(=O)[*:2])[*:1])N1; X1 = NCCCC[C@@H](C(=O)[*:2])N(CCOCCOCCOC(=O)CCCC[C@@H]1SC[C@@H]2NC(=O)N[C@@H]21)[*:1]; Lys(Dde) = CC(NCCCC[C@H](N)C(=O)O)=C1C(=O)CC(C)(C)CC1=O; X4 = O=C1N[C@H]2[C@H](CS[C@H]2CCCCC(=O)OCCOCCOCCOCN*)N1; X2 = C/C(=C\C*)CC/C=C(\C)COCc1cccc(C(=O)c2ccccc2)c1; Bpa = N[C@@H](Cc1ccc(C(=O)c2ccccc2)cc1)C(=O)O; Dnp = O=[N+]([O-])c1ccc(*)c([N+](=O)[O-])c1; X3 = C/C(=C\C*)COCc1cccc(C(=O)c2ccccc2)c1; Farnesyl = CC(C)=CCC/C(C)=C/CC/C(C)=C/C*; Suc = O=C(CCC(=O)[*:2])[*:1]; 2Abz = Nc1ccccc1C(=O)O

On to `CC[C@H](C)[C@H](NC(=O)[C@H](CCCCNc1ccc([N+](=O)[O-])cc1[N+](=O)[O-])NC(=O)[C@H](CSC/C=C(\C)CC/C=C(\C)CCC=C(C)C)NC(=O)[C@H](CCCCN)NC(=O)[C@@H](NC(=O)[C@H](CCCCN)NC(=O)[C@H](CO)NC(=O)[C@H](CCCCN)NC(=O)c1ccccc1N)[C@@H](C)O)C(=O)N[C@@H](CCSC)C(=O)O` (H-[2Abz]KSKTKC(Farnesyl)K(Dnp)IM-OH), for which, in test [1], the Km came to 6.4 µM and the maximum rate (Vmax) is 5.6 nmol/min/mg. Besides, the Vmax/Km in test [2] came out at 8.6 ×10⁻⁴ L/min.

In the case of `CC[C@H](C)[C@H](NC(=O)[C@H](CCCCNc1ccc([N+](=O)[O-])cc1[N+](=O)[O-])NC(=O)[C@H](CSC/C=C(\C)COCc1cccc(C(=O)c2ccccc2)c1)NC(=O)[C@H](CCCCN)NC(=O)[C@@H](NC(=O)[C@H](CCCCN)NC(=O)[C@H](CO)NC(=O)[C@H](CCCCN)NC(=O)c1ccccc1N)[C@@H](C)O)C(=O)N[C@@H](CCSC)C(=O)O` (H-[2Abz]KSKTKC(X3)K(Dnp)IM-OH), in test [1], the Km amounted to 1.9 µM and the Vmax was 0.093 nmol/min/mg. In addition, the Vmax/Km in test [2] was determined as 4.8 ×10⁻⁵ L/min.

Take `CC[C@H](C)[C@H](NC(=O)[C@@H](NC(=O)[C@H](CSC/C=C(\C)CC/C=C(\C)CCC=C(C)C)NC(=O)[C@H](CCCCN)NC(=O)[C@H](Cc1ccc(C(=O)c2ccccc2)cc1)NC(=O)[C@H](CCCCN)NC(=O)[C@H](CO)NC(=O)[C@H](CCCCN)NCCOCCOCCOC(=O)CCCC[C@@H]1SC[C@@H]2NC(=O)N[C@@H]21)C(C)C)C(=O)N[C@@H](CCSC)C(=O)O` (H-[X1]SK[Bpa]KC(Farnesyl)VIM-OH): the result in test [3], in [5], in [6] and in test [7] was Active. In addition, the outcome in [4], in [8] and in [9] was inactive. Further, the Activity in test [10] was 7%; in test [11], 84%.

Take `CC[C@H](C)[C@H](NC(=O)[C@@H](NC(=O)[C@H](CSC/C=C(\C)CC/C=C(\C)CCC=C(C)C)NC(=O)[C@H](CCCCN)NC(=O)[C@@H](NC(=O)[C@H](Cc1ccc(C(=O)c2ccccc2)cc1)NC(=O)[C@H](CO)NC(=O)[C@H](CCCCN)NCCOCCOCCOC(=O)CCCC[C@@H]1SC[C@@H]2NC(=O)N[C@@H]21)[C@@H](C)O)C(C)C)C(=O)N[C@@H](CCSC)C(=O)O` (H-[X1]S[Bpa]TKC(Farnesyl)VIM-OH): the outcome in [5] was Active.

Take `CC[C@H](C)[C@H](NC(=O)[C@@H](NC(=O)[C@H](CSC/C=C(\C)CC/C=C(\C)CCC=C(C)C)NC(=O)[C@H](CCCCN)NC(=O)[C@@H](NC(=O)[C@H](CCCCN)NC(=O)[C@H](Cc1ccc(C(=O)c2ccccc2)cc1)NC(=O)[C@H](CCCCN)NCCOCCOCCOC(=O)CCCC[C@@H]1SC[C@@H]2NC(=O)N[C@@H]21)[C@@H](C)O)C(C)C)C(=O)N[C@@H](CCSC)C(=O)O` (H-[X1][Bpa]KTKC(Farnesyl)VIM-OH): the result in test [5] was Active.

Take `CC[C@H](C)[C@H](NC(=O)[C@@H](NC(=O)[C@H](CSC/C=C(\C)CC/C=C(\C)CCC=C(C)C)NC(=O)[C@H](CCCCN)NC(=O)[C@@H](NC(=O)[C@H](CCCCN)NC(=O)[C@H](CO)NC(=O)[C@H](Cc1ccc(C(=O)c2ccccc2)cc1)NCCOCCOCCOC(=O)CCCC[C@@H]1SC[C@@H]2NC(=O)N[C@@H]21)[C@@H](C)O)C(C)C)C(=O)N[C@@H](CCSC)C(=O)O` (H-[X5]SKTKC(Farnesyl)VIM-OH): the result in test [5] was Active.

On to `CC[C@H](C)[C@H](NC(=O)[C@H](CCCCNc1ccc([N+](=O)[O-])cc1[N+](=O)[O-])NC(=O)[C@H](CSC/C=C(\C)CC/C=C(\C)COCc1cccc(C(=O)c2ccccc2)c1)NC(=O)[C@H](CCCCN)NC(=O)[C@@H](NC(=O)[C@H](CCCCN)NC(=O)[C@H](CO)NC(=O)[C@H](CCCCN)NC(=O)[C@H](CCCCNC(C)=C1C(=O)CC(C)(C)CC1=O)NC(=O)CCC(=O)NCOCCOCCOCCOC(=O)CCCC[C@@H]1SC[C@@H]2NC(=O)N[C@@H]21)[C@@H](C)O)C(=O)N[C@@H](CCSC)C(=O)O` ({X4-Suc}-[Lys(Dde)]KSKTKC(X2)K(Dnp)IM-OH), for which the result in test [5] was Active.

As for `CC[C@H](C)[C@H](NC(=O)[C@H](CCCCNc1ccc([N+](=O)[O-])cc1[N+](=O)[O-])NC(=O)[C@H](CSC/C=C(\C)COCc1cccc(C(=O)c2ccccc2)c1)NC(=O)[C@H](CCCCN)NC(=O)[C@@H](NC(=O)[C@H](CCCCN)NC(=O)[C@H](CO)NC(=O)[C@H](CCCCN)NC(=O)[C@H](CCCCNC(C)=C1C(=O)CC(C)(C)CC1=O)NC(=O)CCC(=O)NCOCCOCCOCCOC(=O)CCCC[C@@H]1SC[C@@H]2NC(=O)N[C@@H]21)[C@@H](C)O)C(=O)N[C@@H](CCSC)C(=O)O` ({X4-Suc}-[Lys(Dde)]KSKTKC(X3)K(Dnp)IM-OH), in test [5], the outcome was Active.

For the origin of these results see ChEMBL document CHEMBL2203008, “Photoaffinity labeling of Ras converting enzyme using peptide substrates that incorporate benzoylphenylalanine (Bpa) residues: improved labeling and structural implications” (Bioorg Med Chem, 2011).
